2 molecules from ChEMBL document CHEMBL5131562, “1,3-Dioxane-Linked Novel Bacterial Topoisomerase Inhibitors: Expanding Structural Diversity and the Antibacterial Spectrum” (ACS Med Chem Lett, 2022) can be followed below.

Values after ≈ are worked out from the molar mass of the structure shown. Some results are limits rather than exact numbers.

The first data set deals with Staphylococcus aureus. The experiment in a line: Antibacterial activity against Staphylococcus aureus 3527 by CLSI method. It is filed as functional.
Details: not given
The term MIC denotes the lowest concentration found to suppress growth. Higher therefore signals weaker potency. Molecule `COc1ccc2ncc(F)c(C[C@H](O)[C@H]3OC[C@H](NC(=O)c4ccc5c(c4)OCCO5)CO3)c2n1` returned an MIC of 0.25 µg/mL (≈ 0.515 µM).

`COc1ccc2ncc(F)c(C[C@H](O)[C@H]3OC[C@H](NC(=O)c4ccc5c(n4)NC(=O)CO5)CO3)c2n1` had a minimal inhibitory concentration (MIC) not above 0.06 µg/mL.

Another data set relates to Staphylococcus aureus. Nature of the data set: Antibacterial activity against Staphylococcus aureus harbouring GyrA D83N mutant by CLSI method. It is filed as functional.
Details: not given
For the molecule `COc1ccc2ncc(F)c(C[C@H](O)[C@H]3OC[C@H](NC(=O)c4ccc5c(c4)OCCO5)CO3)c2n1`, the MIC was 2 µg/mL (≈ 4.12 µM).

Take `COc1ccc2ncc(F)c(C[C@H](O)[C@H]3OC[C@H](NC(=O)c4ccc5c(n4)NC(=O)CO5)CO3)c2n1`: the MIC was found to be 1 µg/mL (≈ 2 µM).

For a further data set, the system named is Staphylococcus aureus. The experiment in a line: Antibacterial activity against methicillin-resistant Staphylococcus aureus USA300 by CLSI method.
Details: not given
It is filed as functional.
Regarding `COc1ccc2ncc(F)c(C[C@H](O)[C@H]3OC[C@H](NC(=O)c4ccc5c(c4)OCCO5)CO3)c2n1`, the minimal inhibitory concentration (MIC) stood at 0.25 µg/mL (≈ 0.515 µM).

For `COc1ccc2ncc(F)c(C[C@H](O)[C@H]3OC[C@H](NC(=O)c4ccc5c(n4)NC(=O)CO5)CO3)c2n1`, the MIC was not above 0.06 µg/mL.

A further data set deals with DNA gyrase (Staphylococcus aureus, UniProt P0A0K8+P20831). The experiment in a line: Inhibition of Staphylococcus aureus DNA gyrase supercoiling activity incubated for 25 min by ethidium bromide/bromophenol blue staining based agarose gel electrophoresis analysis. It is filed as protein-complex assay.
Details: not given
As usually defined, the IC50 is the point on the concentration scale where inhibition reaches its midpoint. In turn, `COc1ccc2ncc(F)c(C[C@H](O)[C@H]3OC[C@H](NC(=O)c4ccc5c(c4)OCCO5)CO3)c2n1` showed an IC50 of 0.23 µM.

Regarding `COc1ccc2ncc(F)c(C[C@H](O)[C@H]3OC[C@H](NC(=O)c4ccc5c(n4)NC(=O)CO5)CO3)c2n1`, the IC50 turned out to be 0.19 µM.

Test system in a further data set: not listed separately
Nature of the data set: Cytotoxicity activity against human K562 cells assessed as inhibition of cellular growth. It is filed as toxicity, cell-based.
Details: not given
An outline of the steps:
(§1)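 Human K562 leukemia cells were tested alongside K/VP.5, an etoposide-resistant clonal subline derived from them that has reduced levels of human topoisomerase IIα. Cell growth inhibition was expressed as an IC50.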
As to `COc1ccc2ncc(F)c(C[C@H](O)[C@H]3OC[C@H](NC(=O)c4ccc5c(c4)OCCO5)CO3)c2n1`, the IC50 was 1.6 µM.

For `COc1ccc2ncc(F)c(C[C@H](O)[C@H]3OC[C@H](NC(=O)c4ccc5c(n4)NC(=O)CO5)CO3)c2n1`, the IC50 stood at 0.49 µM.

For another data set, the system named is Neisseria gonorrhoeae. Nature of the data set: Antimicrobial activity against Neisseria gonorrhoeae K strain harbouring type 2 topoisomerase GyrA S91F, D95N and ParC S87R, S88P mutant incubated for 20 to 24 hrs by CLSI protocol based broth microdilution method. It is filed as functional. The settings on record: time 20-24 hrs. For orientation: Broth dilution looks for growth in wells or tubes with falling amounts of substance.
The molecule `COc1ccc2ncc(F)c(C[C@H](O)[C@H]3OC[C@H](NC(=O)c4ccc5c(c4)OCCO5)CO3)c2n1` came in with an MIC of more than 16 µg/mL.

Take `COc1ccc2ncc(F)c(C[C@H](O)[C@H]3OC[C@H](NC(=O)c4ccc5c(n4)NC(=O)CO5)CO3)c2n1`: the MIC was 0.12 µg/mL (≈ 0.24 µM).

In a further data set the test system is Staphylococcus aureus. The experiment in a line: Selectivity ratio of IC50 for inhibition of Staphylococcus aureus DNA topoisomerase 4 decatenation activity to IC50 for inhibition of Staphylococcus aureus DNA gyrase supercoiling activity.
Details: not given
For `COc1ccc2ncc(F)c(C[C@H](O)[C@H]3OC[C@H](NC(=O)c4ccc5c(c4)OCCO5)CO3)c2n1`, the Ratio IC50 turned out to be 7.6.

Regarding `COc1ccc2ncc(F)c(C[C@H](O)[C@H]3OC[C@H](NC(=O)c4ccc5c(n4)NC(=O)CO5)CO3)c2n1`, the Ratio IC50 came out at 5.8.

Test system in a further data set: not listed separately
The experiment in a line: Metabolic stability in mouse liver microsomes assessed as half life. It is filed as ADME, Microsome.
Details: not given
A word on the half-life: it is how long it takes for the measured level to halve. In the case of `COc1ccc2ncc(F)c(C[C@H](O)[C@H]3OC[C@H](NC(=O)c4ccc5c(c4)OCCO5)CO3)c2n1`, the half-life came to 14.2 min.

For `COc1ccc2ncc(F)c(C[C@H](O)[C@H]3OC[C@H](NC(=O)c4ccc5c(n4)NC(=O)CO5)CO3)c2n1`, the half-life came to 5.56 min.

The next data set deals with Voltage-gated inwardly rectifying potassium channel KCNH2 (Homo sapiens, UniProt Q12809). The experiment in a line: Inhibition of hERG cardiac ion channel. It is filed as toxicity.
Details: not given
Put shortly: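 hERG channel inhibition was run by a contract lab. […] Determinations were made in duplicate or triplicate (n = 2 or 3).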
The molecule `COc1ccc2ncc(F)c(C[C@H](O)[C@H]3OC[C@H](NC(=O)c4ccc5c(c4)OCCO5)CO3)c2n1` came in with an IC50 of more than 100 µM.

Take `COc1ccc2ncc(F)c(C[C@H](O)[C@H]3OC[C@H](NC(=O)c4ccc5c(n4)NC(=O)CO5)CO3)c2n1`: the IC50 was more than 100 µM.

For another data set, the system named is Neisseria gonorrhoeae. Nature of the data set: Antimicrobial activity against wild type Neisseria gonorrhoeae V strain harbouring type 2 topoisomerase GyrA S91F, D95G and ParC S87R mutant incubated for 20 to 24 hrs by CLSI protocol based broth microdilution method. It is filed as functional. To be noted: time 20-24 hrs.
For `COc1ccc2ncc(F)c(C[C@H](O)[C@H]3OC[C@H](NC(=O)c4ccc5c(c4)OCCO5)CO3)c2n1`, the MIC was 0.25 µg/mL (≈ 0.515 µM).

`COc1ccc2ncc(F)c(C[C@H](O)[C@H]3OC[C@H](NC(=O)c4ccc5c(n4)NC(=O)CO5)CO3)c2n1` came in with an MIC not above 0.015 µg/mL.

A further data set deals with Neisseria gonorrhoeae. The experiment in a line: Antimicrobial activity against wild type Neisseria gonorrhoeae O strain incubated for 20 to 24 hrs by CLSI protocol based broth microdilution method. It is filed as functional. The settings on record: time 20-24 hrs.
Regarding `COc1ccc2ncc(F)c(C[C@H](O)[C@H]3OC[C@H](NC(=O)c4ccc5c(c4)OCCO5)CO3)c2n1`, the MIC is more than 16 µg/mL.

On to `COc1ccc2ncc(F)c(C[C@H](O)[C@H]3OC[C@H](NC(=O)c4ccc5c(n4)NC(=O)CO5)CO3)c2n1`, for which 0.06 µg/mL (≈ 0.12 µM) was the least that counted as inhibitory (MIC).

Another data set has as its system Staphylococcus aureus. Nature of the data set: Antibacterial activity against cystic fibrosis isolate Staphylococcus aureus by CLSI method. It is filed as functional.
Details: not given
The molecule `COc1ccc2ncc(F)c(C[C@H](O)[C@H]3OC[C@H](NC(=O)c4ccc5c(c4)OCCO5)CO3)c2n1` came in with an MIC of 0.25 µg/mL (≈ 0.515 µM).

`COc1ccc2ncc(F)c(C[C@H](O)[C@H]3OC[C@H](NC(=O)c4ccc5c(n4)NC(=O)CO5)CO3)c2n1`: the MIC was not above 0.06 µg/mL.

Test system in the next data set: not listed separately
Nature of the data set: Cytotoxicity activity against human K/VP.5 cells assessed as inhibition of cellular growth. It is filed as toxicity, cell-based.
Details: not given
An outline of the steps:
as §1
As to `COc1ccc2ncc(F)c(C[C@H](O)[C@H]3OC[C@H](NC(=O)c4ccc5c(c4)OCCO5)CO3)c2n1`, the IC50 was determined as 6 µM.

As to `COc1ccc2ncc(F)c(C[C@H](O)[C@H]3OC[C@H](NC(=O)c4ccc5c(n4)NC(=O)CO5)CO3)c2n1`, the 50% inhibitory concentration (IC50) worked out at 3.1 µM.

Another data set relates to Neisseria gonorrhoeae. The experiment in a line: Antimicrobial activity against wild type Neisseria gonorrhoeae ATCC 49226 incubated for 20 to 24 hrs by CLSI protocol based broth microdilution method. To be noted: time 20-24 hrs. It is filed as functional.
Molecule `COc1ccc2ncc(F)c(C[C@H](O)[C@H]3OC[C@H](NC(=O)c4ccc5c(c4)OCCO5)CO3)c2n1` came in with an MIC of 4 µg/mL (≈ 8.24 µM).

In turn, `COc1ccc2ncc(F)c(C[C@H](O)[C@H]3OC[C@H](NC(=O)c4ccc5c(n4)NC(=O)CO5)CO3)c2n1` yielded an MIC not above 0.015 µg/mL.

For the next data set, the system named is Staphylococcus aureus. The experiment in a line: Antibacterial activity against Staphylococcus aureus ATCC 29213 by CLSI method. It is filed as functional.
Details: not given
Molecule `COc1ccc2ncc(F)c(C[C@H](O)[C@H]3OC[C@H](NC(=O)c4ccc5c(c4)OCCO5)CO3)c2n1` registered an MIC of 0.25 µg/mL (≈ 0.515 µM).

In turn, `COc1ccc2ncc(F)c(C[C@H](O)[C@H]3OC[C@H](NC(=O)c4ccc5c(n4)NC(=O)CO5)CO3)c2n1` had an MIC of 0.125 µg/mL (≈ 0.25 µM).

In a further data set the target is Topoisomerase IV (Staphylococcus aureus, UniProt P0C1S7+P0C1U9). The experiment in a line: Inhibition of Staphylococcus aureus DNA topoisomerase 4 decatenation activity using kDNA as substrate incubated for 10 to 20 min by ethidium bromide/bromophenol blue staining based agarose gel electrophoresis analysis. It is filed as protein-complex assay.
Details: not given
Turning to `COc1ccc2ncc(F)c(C[C@H](O)[C@H]3OC[C@H](NC(=O)c4ccc5c(c4)OCCO5)CO3)c2n1`, the IC50 is 1.7 µM.

In turn, `COc1ccc2ncc(F)c(C[C@H](O)[C@H]3OC[C@H](NC(=O)c4ccc5c(n4)NC(=O)CO5)CO3)c2n1` showed an IC50 of 1.1 µM.

The subject of a further data set is Neisseria gonorrhoeae. The experiment in a line: Antimicrobial activity against wild type Neisseria gonorrhoeae Y strain harbouring type 2 topoisomerase GyrA S91F, D95G and ParC S87R mutant incubated for 20 to 24 hrs by CLSI protocol based broth microdilution method. It is filed as functional. The settings on record: time 20-24 hrs.
For `COc1ccc2ncc(F)c(C[C@H](O)[C@H]3OC[C@H](NC(=O)c4ccc5c(c4)OCCO5)CO3)c2n1`, the MIC is 0.5 µg/mL (≈ 1.03 µM).

As to `COc1ccc2ncc(F)c(C[C@H](O)[C@H]3OC[C@H](NC(=O)c4ccc5c(n4)NC(=O)CO5)CO3)c2n1`, the MIC was not above 0.015 µg/mL.

The next data set has as its system Neisseria gonorrhoeae. Nature of the data set: Antimicrobial activity against wild type Neisseria gonorrhoeae F strain incubated for 20 to 24 hrs by CLSI protocol based broth microdilution method. To be noted: time 20-24 hrs. It is filed as functional.
Turning to `COc1ccc2ncc(F)c(C[C@H](O)[C@H]3OC[C@H](NC(=O)c4ccc5c(c4)OCCO5)CO3)c2n1`, the MIC was found to be 0.25 µg/mL (≈ 0.515 µM).

With `COc1ccc2ncc(F)c(C[C@H](O)[C@H]3OC[C@H](NC(=O)c4ccc5c(n4)NC(=O)CO5)CO3)c2n1`, the MIC is not above 0.015 µg/mL.

For the next data set, the system named is Neisseria gonorrhoeae. Nature of the data set: Antimicrobial activity against Neisseria gonorrhoeae G strain harbouring type 2 topoisomerase GyrA S91F and ParE G410V mutant incubated for 20 to 24 hrs by CLSI protocol based broth microdilution method. It is filed as functional. The settings on record: time 20-24 hrs.
`COc1ccc2ncc(F)c(C[C@H](O)[C@H]3OC[C@H](NC(=O)c4ccc5c(c4)OCCO5)CO3)c2n1` registered an MIC of more than 16 µg/mL.

`COc1ccc2ncc(F)c(C[C@H](O)[C@H]3OC[C@H](NC(=O)c4ccc5c(n4)NC(=O)CO5)CO3)c2n1` registered a minimal inhibitory concentration (MIC) of 0.25 µg/mL (≈ 0.501 µM).

A further data set deals with Neisseria gonorrhoeae. Nature of the data set: Antimicrobial activity against wild type Neisseria gonorrhoeae P strain incubated for 20 to 24 hrs by CLSI protocol based broth microdilution method. It is filed as functional. To be noted: time 20-24 hrs.
`COc1ccc2ncc(F)c(C[C@H](O)[C@H]3OC[C@H](NC(=O)c4ccc5c(c4)OCCO5)CO3)c2n1` displayed an MIC of more than 16 µg/mL.

Consider `COc1ccc2ncc(F)c(C[C@H](O)[C@H]3OC[C@H](NC(=O)c4ccc5c(n4)NC(=O)CO5)CO3)c2n1`, for which the minimum inhibitory concentration (MIC) was not above 0.015 µg/mL.
